Structures are written as SMILES. In all, about 300,000 compounds went through this assay and about 4,400 (1.5%) were called active. For the sample, actives were picked, then their nearest neighbours and some compounds at random. Unmarked numbers belong to inactive results.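 The calls were made as follows: active = mean inhibition across valid replicates above about 55% (limit read from the data); inconclusive = mean below that limit but half or more replicates reach it; inactive = mean below it, under half of replicates reach it.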

This test in a line: Trypanosoma cruzi replication blockers in host cells – luminescence, NIH3T3 host cells, primary screen (AID 1885).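 Also: signal also drops with host cell toxicity which is not excluded here; 0% = plate median of DMSO wells and 100% = zero luminescence signal; higher percent means less beta-gal luminescence so fewer parasites.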 Particulars: T. cruzi beta-gal in NIH3T3, luminescence, 90 h; stronger effect = higher value; concentration not given here. Summed up: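 Assay system: NIH/3T3 fibroblasts plus reporter T. cruzi. Amount: NIH/3T3 cells, 5,000 per well. Buffer or medium: DMEM, 2% fetal bovine serum. Doses: compound pinned at 50 nL/well, DMSO. Schedule: ≥90 h infection period, 3 h prior cell attachment. Signal: luminescent β-galactosidase signal after 60 min lysis. Read-out: parasite load inhibition, %.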
For orientation: inhibition means the relative decrease from the control value, in per cent. Regarding `COc1ccccc1OCCn1c(SCC(N)=O)nc2ccccc21`, the inhibition was -6.95%.

Take `CCOC(=O)C1=C(C)Nc2sc(C(=O)c3ccc(Br)cc3)c(N)c2C1c1ccc(C(=O)OC)cc1` (configuration not stated): the inhibition is 76.1% (active).

Regarding `O=C(C1=C[C@H](c2coc3ccccc3c2=O)C[C@H](OCc2ccc(CO)cc2)O1)N1CCN(Cc2ccccc2)CC1`, the inhibition is 33.6%.

Regarding `COc1ccc2oc(=O)cc(CN3CCOCC3)c2c1`, the inhibition was -6.42%.

Consider `CCN(CC)S(=O)(=O)c1ccc(C(=O)N2CCN(C3=NS(=O)(=O)c4ccccc43)CC2)cc1`, for which the inhibition was 0.744%.

With `COc1ccc(Oc2c(Cl)cnn(-c3ccccc3)c2=O)cc1`, the inhibition is -11.4%.

Take `Cc1cc(C(=O)N/N=C/c2ccc(N3CCOCC3)cc2)c(C)o1`: the inhibition was 0.447%.

For the compound `Cc1cccc(C(=O)NCCCN(C)CCCNC(=O)c2cccc(C)c2)c1`, the inhibition is 66.4% (active).

`CCN1C(=O)[C@H]2[C@@H](c3ccc(-c4ccc(OC)cc4)cc3)N[C@@](Cc3ccccc3)(C(=O)OC)[C@H]2C1=O`: the inhibition was -3.65%.

Take `Cc1ccc(C2CC(c3cccc(C)c3)n3nc(N)nc3N2)cc1` (configuration not stated): the inhibition is 36.3%.

Regarding `COc1cc(-c2cc(C(=O)OCC(=O)Nc3ccc4c(c3)OCO4)c3ccccc3n2)cc(OC)c1OC`, the inhibition was 5.72%.

Consider `CCC(C)N(C(=O)Cn1nc(C)c([N+](=O)[O-])c1C)C1CCS(=O)(=O)C1` (configuration not stated), for which the inhibition is -2.7%.

Take `CCOC(=O)c1sc(=S)n2c1[nH]c(=O)c1ccc(C(=O)OC)cc12`: the inhibition is 4.87%.

As to `Cc1cccc(CN2CCC(CNC(=O)Nc3ccc(F)c(Cl)c3)CC2)c1`, the inhibition was 46.2%.

For the compound `O=C(CCC1CCCN(Cc2ccc(O)c(Cl)c2)C1)NCc1ccccc1F` (configuration not stated), the inhibition was 65.4% (active).

On to `Cc1ccc2nc(NC(=O)C3CSC4(C)CCC(=O)N34)sc2c1` (configuration not stated), for which the inhibition was -3.69%.

`COc1cccc(COC(=O)C2CCN(S(=O)(=O)c3cccs3)CC2)c1OC`: the inhibition is 0.844%.

In the case of `COc1ccc(C(=O)COC(=O)COc2ccc(C)c(C)c2)cc1`, the inhibition is 4.19%.

For the compound `O=C(Cn1cnc([N+](=O)[O-])n1)NCCc1ccccc1`, the inhibition is 76.4% (active).

On to `Cc1ccc(CN(Cc2cccnc2)C(=S)Nc2cccc(Cl)c2C)cc1`, for which the inhibition is 3%.

Consider `O=C(c1ccc2nc(N3CCOCC3)sc2c1)N1CCN(c2ccc(Cl)cc2)CC1`, for which the inhibition is 2.47%.

As to `CC1(C)Cc2c(C#N)c(SCc3nc4ccccc4[nH]3)nc(N3CCOCC3)c2CO1`, the inhibition is 23.1%.

Consider `FC(F)Oc1ccccc1NC(=S)Nc1cccc(Cl)c1Cl`, for which the inhibition is 0.408%.

Consider `COc1ccc(-c2cc(C(=O)N/N=C/c3cccnc3)c3ccccc3n2)c(OC)c1`, for which the inhibition was -3.19%.

With `Nc1scc[n+]1Cc1cccc2cccnc12`, the inhibition is -1.61%.

For `CC(C)CN(C(=O)Cn1c(=O)cnc2ccccc21)C1CCS(=O)(=O)C1` (configuration not stated), the inhibition was 11%.

On to `Cn1c(CCc2ccccc2)nnc1SCC(N)=O`, for which the inhibition was -8.67%.

`COc1cccc(NC(=S)N(Cc2ccc(C)cc2)Cc2ccccn2)c1`: the inhibition was 78.1% (active).

As to `O=C1c2ccccc2C(=O)N1CC1c2ccccc2CCN1S(=O)(=O)c1ccccc1` (configuration not stated), the inhibition was -2.22%.

As for `Cc1nc([N+](=O)[O-])nn1C12CC3CC(CC(Br)(C3)C1)C2`, the inhibition was 59.3% (active).

Consider `COc1ccc(C(CNC(=O)c2cccc(NS(=O)(=O)c3ccc(C)c(F)c3)c2)N2CCCC2)cc1` (configuration not stated), for which the inhibition was -13.1%.

Regarding `CCN(CC)CCn1cnc2c1c(=O)[nH]c(=O)n2Cc1ccccc1`, the inhibition was -8.26%.

Regarding `CC1(C)CC(=O)C=C(N2CCCC2)C1`, the inhibition is 1.27%.

Take `CCCc1nc2c(c(=O)c3ccccc3n2C)c(=O)n1-c1cc(C)cc(C)c1`: the inhibition was 34.2%.

Consider `CCC(=O)Nc1nc2ccccc2n1Cc1ccccc1C`, for which the inhibition is 45.5%.

As to `CSc1ccc(/C=C2\NC(=O)NC2=O)cc1`, the inhibition is -13.1%.

As for `CN1CCN(c2ccc(NC(=O)c3ccc4c(c3)[nH]c(=O)n4Cc3ccc(F)cc3)cc2)CC1`, the inhibition was 65.8% (active).

Turning to `CCC(=C/c1sc2ccc3ccccc3c2[n+]1C)/C=C1\Sc2ccc3ccccc3c2N1C`, the inhibition is 65.5% (active).

Consider `O=C(Nc1ccccc1N1CCCC1)c1ccc(F)c(S(=O)(=O)N2CCOCC2)c1`, for which the inhibition was -5.53%.

Take `Cc1nc(NC(=O)c2cccc(Cl)c2)sc1-c1csc(Nc2cccc(Cl)c2)n1`: the inhibition is -1.87%.

Consider `COc1ccc2ccccc2c1/C=N/NC(=O)c1cc(C)[nH]n1`, for which the inhibition was -14.2%.

Consider `COc1ccc(C)cc1Nc1n[n+](-c2ccccc2)c(-c2cccc(Cl)c2Cl)s1`, for which the inhibition is 61.2% (active).

Turning to `Cc1ncc(CO)c(/C=N/NC(=O)c2cccc(S(=O)(=O)N3CCCC3)c2)c1O`, the inhibition was -9.29%.

With `S=C(Nc1ccc(Br)cc1Cl)NC1CCN(Cc2ccccc2)CC1`, the inhibition was 60.4% (active).

As for `O=C(CSc1nnnn1-c1ccc(O)cc1)N1N=C(c2ccc3ccccc3c2)CC1c1ccccc1` (configuration not stated), the inhibition was 71.2% (active).

Regarding `O=c1[nH]c(CCl)nc2cc(-c3ccc(Cl)cc3)sc12`, the inhibition was 55.8% (active).

As to `CCCc1cc(=O)[nH]c(SCC(=O)c2c(N)n(CC(C)C)c(=O)n(C)c2=O)n1`, the inhibition was -8.24%.

On to `CCOC(=O)c1cnc(-n2nc(C)cc2C)nc1NNc1cc(C)nc(-c2ccccc2)n1`, for which the inhibition is 54.9% (active).

`Cc1ccc(-n2nc3ccc(NC(=O)/C=C/c4ccco4)cc3n2)cc1C`: the inhibition is -97.4%.

As to `Cc1ccc(C)c(N2CCN(C(=O)CCCCn3c(=O)[nH]c4ccccc4c3=O)CC2)c1`, the inhibition is 4.26%.

For `OCC(O)CN(c1ccccc1)c1ccccc1` (configuration not stated), the inhibition is -11.6%.

As for `CC1C(=O)Nc2ccccc2N1C(=O)c1ccc(F)cc1F` (configuration not stated), the inhibition is 0.146%.

`CCNC(=O)COC(=O)CCNC(=O)c1cccc(C)c1`: the inhibition was 8.59%.

Regarding `O=[N+]([O-])c1ccc2oc(-c3cccc(O)c3)nc2c1`, the inhibition is -23.1%.

In the case of `CCOc1ccccc1N1CCN(C(=O)COc2ccc3c(C)cc(=O)oc3c2)CC1`, the inhibition was 24%.

As to `Cn1c2ccccc2c(=O)c2c(=O)n(Cc3ccco3)c(COc3ccccc3)nc21`, the inhibition was 62.2% (active).

On to `CCC(CC)c1nnc(NC(=O)C2=COCCO2)s1`, for which the inhibition is -5.48%.

For `COc1cccc(NC(=S)NCc2ccccn2)c1`, the inhibition was 4.96%.

With `Cc1ccc(OCCNC(=O)CCNS(=O)(=O)c2ccc(Br)cc2)cc1`, the inhibition was -1.12%.

With `O=C(NCCC1CCCCN1S(=O)(=O)c1ccccc1)C(=O)NCC1CCCO1` (configuration not stated), the inhibition was -5.32%.

`Cc1ccc(S(=O)(=O)NCCN2CCOCC2)cc1C`: the inhibition was 1.47%.

On to `COC(=O)C1=CN(Cc2ccc(OC)c(OC)c2)C=C(C(=O)OC)C1c1cccs1`, for which the inhibition is 65% (active).

As to `O=C(CSc1ncnc2c1oc1ccccc12)NC1CCCC1`, the inhibition was 9.78%.

`CS(=O)(=O)N(CC(=O)N1CCc2ccccc2C1)c1ccc(Br)cc1`: the inhibition was 17.3%.

For the compound `CCS(=O)(=O)c1ccc(C(=O)NC)c(Cl)c1Cl`, the inhibition was -1.91%.

Consider `COc1ccccc1N(CC(=O)N/N=C(\C)c1ccccc1O)S(=O)(=O)c1ccc(C)cc1`, for which the inhibition is 65.9% (active).

On to `COc1ccc(C(=NN)c2ccc(OC)cc2)cc1`, for which the inhibition is -17.9%.

Regarding `COCCNc1nc(-c2ccccc2)nc2c1oc1ccccc12`, the inhibition is 36.8%.

Turning to `Cc1cccc(C(=O)OC(C)CN2CCN(C)CC2)c1` (configuration not stated), the inhibition was 56.8% (active).

As for `COc1ccc(CN2CCCC(N3CCc4ccccc4C3)C2)c(O)c1` (configuration not stated), the inhibition is 22.8%.

For `CCOc1ccc(NC(=O)CCC(=O)NNC(=O)NC2CCCCC2)cc1`, the inhibition is 8.19%.

Turning to `CCCCn1c(N)c(N(CCOC)C(=O)c2cccc(S(=O)(=O)N3CCCCC3)c2)c(=O)[nH]c1=O`, the inhibition is -8.61%.

On to `C/[N+]([O-])=C\c1ccc([N+](=O)[O-])o1`, for which the inhibition was 67% (active).

On to `COc1ccccc1CN1CCN(Cc2cc(OC)c(OC)cc2OC)CC1`, for which the inhibition was 25.3%.

For the compound `COC(=O)C(C)Sc1ccc2nnc(-c3cccc(F)c3)n2n1` (configuration not stated), the inhibition was 19%.

Turning to `Cc1cccc(C(=O)OC(C)CN2CCCC2)c1` (configuration not stated), the inhibition was -8.01%.

With `CN(C(=O)CN1C(=O)NC(C)(CCc2ccccc2)C1=O)c1ccccc1` (configuration not stated), the inhibition is -3.39%.

On to `O=C(/C=C/c1ccc(Cl)c([N+](=O)[O-])c1)c1cccnc1`, for which the inhibition is 34%.

Take `Cc1ccc(C(C)(C)C)c(OCCCCN2CCCC2)c1`: the inhibition is 27.7%.

On to `CCc1ccc(C(=O)NNC(=O)C2CCN(c3ncnc4sc(C)c(C)c34)CC2)cc1`, for which the inhibition is 24%.

As to `O=C(CCNC(=O)c1ccc(Br)cc1)Nc1cccc(S(=O)(=O)N2CCCCC2)c1`, the inhibition was 3.39%.

Take `CC(C)c1ccc(NC(=S)NNc2ccc(Cl)c(C(=O)O)c2)cc1`: the inhibition is 14.4%.

As to `Oc1ccc(CN2CCN(c3ncccn3)CC2)cc1`, the inhibition is -5.02%.

On to `O=C(NN1CCOCC1)c1cccc(F)c1`, for which the inhibition is -3.38%.

Take `O=C(Cc1ccc(S(=O)(=O)N2CCOCC2)s1)NCCOc1ccccc1F`: the inhibition is 5.5%.

Take `Cc1ccc(C(=O)NC(=S)NCc2cccnc2)cc1`: the inhibition was 14.1%.

Turning to `Cc1ccccc1NC(=O)C(C)OC(=O)CCC(=O)N(CC(C)C)c1c(N)n(CC(C)C)c(=O)[nH]c1=O` (configuration not stated), the inhibition was 0.843%.

`COc1ccc(/C=C/C(=O)NC(=S)NN2CCCCC2c2cccnc2)cc1` (configuration not stated): the inhibition is 42.1%.

As to `S=C(NCCc1ccccc1)N1CCn2cccc2C1c1ccncc1` (configuration not stated), the inhibition is 23.4%.

For the compound `CCOC(=O)C1(CCOC)CCN(Cc2cc3ccccc3s2)CC1`, the inhibition was 6.96%.

On to `O=C(Nc1ccc(-c2csc(Nc3cccc(C(F)(F)F)c3)n2)cc1)c1cccc(C(F)(F)F)c1`, for which the inhibition is 58.5% (active).

Regarding `COc1ccc(C2=NN(C(C)=O)C(c3ccccc3)C2)cc1` (configuration not stated), the inhibition is -1.39%.

(Values after PubChem BioAssay AID1885 (Broad Institute, 2009).)
